Experimental data from ChEMBL document CHEMBL1145787, “Synthesis and structure-activity relationship of N-substituted 4-arylsulfonylpiperidine-4-hydroxamic acids as novel, orally active matrix metalloproteinase inhibitors for the treatment of osteoarthritis” (J Med Chem, 2003).

Assays:
[1] = Time of peak concentration of compound was determined in dog at 25 mg/kg orally; type: ADME, organism-based, Canis lupus familiaris; design: dose 25 mg/kg, route oral; details: in vivo, po
In short: (§1)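 Single oral dose of 25 mg/kg in Sprague–Dawley rats, New Zealand rabbits, Beagle dogs and Cynomolgus monkeys. Mean plasma pharmacokinetics; Cmax is the maximum plasma concentration and Tmax is the time of peak concentration.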

[2] = Time of peak concentration of compound was determined in monkey at 25 mg/kg orally; type: ADME, organism-based; design: dose 25 mg/kg, route oral; details: simiiformes, in vivo, po; in short: as §1
[3] = Time of peak concentration of compound was determined in rat at 25 mg/kg orally; type: ADME, organism-based; design: dose 25 mg/kg, route oral; details: in vivo, po; in short: as §1
[4] = Oral bioavailability of compound was determined in monkey at 25 mg/kg orally; type: ADME, organism-based; details: simiiformes, in vivo, read-out: Bioavailabiility
[5] = Oral bioavailability of compound was determined in rabbit at 25 mg/kg orally; type: ADME, organism-based, Oryctolagus cuniculus; details: in vivo, read-out: Bioavailabiility
[6] = Apparent elimination half life of compound was determined in dog at 25 mg/kg orally; type: ADME, organism-based, Canis lupus familiaris; design: dose 25 mg/kg, route oral; details: in vivo, po
In short: (§2)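 Single-dose PK in Sprague–Dawley rats, New Zealand rabbits, Beagle dogs and cynomolgus monkeys. Dosing was 25 mg/kg oral or 5 mg/kg iv. Plasma concentration–time profiles gave the apparent elimination half-life (T1/2) and the area under the concentration–time curve (AUC). Parameters are reported as means.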

[7] = Apparent elimination half life of compound was determined in dogt at 5 mg/kg intravenously admn.; type: ADME, organism-based, Canis lupus familiaris; design: dose 5 mg/kg, route intravenous; details: dog, in vivo, iv; in short: as §2
[8] = Apparent elimination half life of compound was determined in monkey at 5 mg/kg intravenously admn.; type: ADME, organism-based; design: dose 5 mg/kg, route intravenous; details: simiiformes, in vivo, iv; in short: as §2
[9] = Apparent elimination half life of compound was determined in rabbit at 25 mg/kg orally; type: ADME, organism-based, Oryctolagus cuniculus; design: dose 25 mg/kg, route oral; details: in vivo, po; in short: as §2
[10] = Apparent elimination half life of compound was determined in rabbit at 5 mg/kg intravenously admn.; type: ADME, organism-based, Oryctolagus cuniculus; design: dose 5 mg/kg, route intravenous; details: in vivo, iv; in short: as §2
[11] = Apparent elimination half life of compound was determined in rat at 25 mg/kg orally; type: ADME, organism-based; design: dose 25 mg/kg, route oral; details: in vivo, po; in short: as §2
[12] = Apparent elimination half life of compound was determined in rat at 5 mg/kg intravenously admn.; type: ADME, organism-based; design: dose 5 mg/kg, route intravenous; details: in vivo, iv; in short: as §2
[13] = In vivo inhibitory activity against Matrix metalloprotease enzyme by dialysis implant assay, value is relative to activity of CGS-27023 (48+/-3) at 25 mg/kg. po; type: functional
Matrilysin = target: T1, Matrilysin (Homo sapiens, UniProt P09237); assay: Inhibition of Matrix metalloprotease-7
T1 sequence (P09237 whole entry): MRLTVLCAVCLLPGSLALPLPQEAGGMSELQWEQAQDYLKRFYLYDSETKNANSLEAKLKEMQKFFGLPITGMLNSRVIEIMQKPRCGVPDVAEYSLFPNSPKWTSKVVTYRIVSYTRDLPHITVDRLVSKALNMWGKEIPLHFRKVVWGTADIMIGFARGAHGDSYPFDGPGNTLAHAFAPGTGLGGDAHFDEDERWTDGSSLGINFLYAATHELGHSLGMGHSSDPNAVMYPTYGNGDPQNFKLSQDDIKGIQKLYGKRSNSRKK
In short: (§3)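 Each inhibitor concentration was tested in triplicate. IC50 came from a four-parameter logistic fit of data within a single experiment and is reported as the mean of the triplicate values.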

[14] = In vivo inhibition of Matrix metalloprotease enzyme by Sponge-wrapped cartilage assay, compared to activity of RS-130830 (20+/-2) at 5 mg/kg. po. bid; type: functional
[15] = In vivo inhibition of Matrix metalloprotease enzyme by Sponge-wrapped cartilage assay, compared to activity of RS-130830 (inactive) at 5 mg/kg. po. qd; type: functional
Neutrophil collagenase = Neutrophil collagenase (Homo sapiens, UniProt P22894); assay: Inhibition of Matrix metalloprotease-8; in short: as §3
[16] = target: Matrix metalloproteinase-9 (Homo sapiens, UniProt P14780); assay: In vitro inhibitory activity against matrix metalloprotease-9.
Stromelysin-1 = Stromelysin-1 (Homo sapiens, UniProt P08254); assay: Inhibition of Matrix metalloprotease-3; in short: as §3
[17] = target: Matrix metalloproteinase-14 (Homo sapiens, UniProt P50281); assay: Inhibition of Matrix metalloprotease-14
In short: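 Inhibitor concentrations run in triplicate; IC50 from a four-parameter logistic fit within a single experiment, reported as the mean of triplicate values.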

[18] = target: 72 kDa type IV collagenase (Homo sapiens, UniProt P08253); assay: Inhibition of Matrix metalloprotease-2; in short: as §3
[19] = Apparent elimination half life of compound was determined in monkey at 25 mg/kg orally; type: ADME, organism-based; design: dose 25 mg/kg, route oral; details: simiiformes, in vivo, po; in short: as §2
[20] = Total clearance of compound was determined in dog at 5 mg/kg intravenously admn.; type: ADME, organism-based, Canis lupus familiaris; design: dose 5 mg/kg, route intravenous; details: in vivo, iv, read-out: CLT
In short: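 Single iv dose of 5 mg/kg in Sprague–Dawley rats, New Zealand rabbits, Beagle dogs and Cynomolgus monkeys. Mean plasma pharmacokinetics: C0 is the concentration at T=0, Vdss the volume of distribution at steady state, and CLT the total clearance.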

[21] = Time of peak concentration of compound was determined in rabbit at 25 mg/kg orally; type: ADME, organism-based, Oryctolagus cuniculus; design: dose 25 mg/kg, route oral; details: in vivo, po; in short: as §1
[22] = Oral bioavailability of compound was determined in rat at 25 mg/kg orally; type: ADME, organism-based; details: in vivo, read-out: Bioavailabiility
Collagenase 3 = Collagenase 3 (Homo sapiens, UniProt P45452)

Stromelysin-1, sequence (P08254 whole entry): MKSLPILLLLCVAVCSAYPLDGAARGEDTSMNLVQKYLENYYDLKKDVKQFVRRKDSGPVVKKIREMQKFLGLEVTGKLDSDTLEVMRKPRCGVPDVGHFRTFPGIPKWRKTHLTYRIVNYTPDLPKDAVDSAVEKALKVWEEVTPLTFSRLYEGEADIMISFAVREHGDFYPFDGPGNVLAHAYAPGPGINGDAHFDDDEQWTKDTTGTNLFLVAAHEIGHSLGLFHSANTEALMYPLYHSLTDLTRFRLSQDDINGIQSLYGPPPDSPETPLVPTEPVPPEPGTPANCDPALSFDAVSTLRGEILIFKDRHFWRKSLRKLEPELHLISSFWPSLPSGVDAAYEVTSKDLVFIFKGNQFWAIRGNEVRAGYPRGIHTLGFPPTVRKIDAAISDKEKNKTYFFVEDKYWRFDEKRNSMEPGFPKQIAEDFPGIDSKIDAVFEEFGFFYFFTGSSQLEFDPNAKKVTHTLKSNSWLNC
Matrix metalloproteinase-9, sequence (P14780 whole entry): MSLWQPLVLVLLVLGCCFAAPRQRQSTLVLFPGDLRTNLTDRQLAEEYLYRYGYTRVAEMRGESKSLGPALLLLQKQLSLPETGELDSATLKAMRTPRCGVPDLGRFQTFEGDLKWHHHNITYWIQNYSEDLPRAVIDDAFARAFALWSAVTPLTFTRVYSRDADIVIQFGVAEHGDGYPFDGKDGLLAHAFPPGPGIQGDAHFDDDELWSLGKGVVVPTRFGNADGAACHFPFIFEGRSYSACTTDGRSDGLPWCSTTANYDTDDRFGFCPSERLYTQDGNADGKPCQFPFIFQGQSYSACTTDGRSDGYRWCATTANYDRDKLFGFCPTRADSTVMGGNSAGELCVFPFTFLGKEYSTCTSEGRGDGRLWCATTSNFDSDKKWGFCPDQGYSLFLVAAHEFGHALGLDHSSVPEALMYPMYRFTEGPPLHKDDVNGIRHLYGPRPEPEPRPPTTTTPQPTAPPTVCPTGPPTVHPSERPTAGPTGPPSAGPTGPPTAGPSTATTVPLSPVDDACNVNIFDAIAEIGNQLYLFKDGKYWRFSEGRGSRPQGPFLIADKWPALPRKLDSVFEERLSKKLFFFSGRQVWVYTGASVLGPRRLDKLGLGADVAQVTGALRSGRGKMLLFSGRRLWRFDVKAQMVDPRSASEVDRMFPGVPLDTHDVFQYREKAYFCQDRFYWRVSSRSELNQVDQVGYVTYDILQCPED
72 kDa type IV collagenase, sequence (P08253 whole entry): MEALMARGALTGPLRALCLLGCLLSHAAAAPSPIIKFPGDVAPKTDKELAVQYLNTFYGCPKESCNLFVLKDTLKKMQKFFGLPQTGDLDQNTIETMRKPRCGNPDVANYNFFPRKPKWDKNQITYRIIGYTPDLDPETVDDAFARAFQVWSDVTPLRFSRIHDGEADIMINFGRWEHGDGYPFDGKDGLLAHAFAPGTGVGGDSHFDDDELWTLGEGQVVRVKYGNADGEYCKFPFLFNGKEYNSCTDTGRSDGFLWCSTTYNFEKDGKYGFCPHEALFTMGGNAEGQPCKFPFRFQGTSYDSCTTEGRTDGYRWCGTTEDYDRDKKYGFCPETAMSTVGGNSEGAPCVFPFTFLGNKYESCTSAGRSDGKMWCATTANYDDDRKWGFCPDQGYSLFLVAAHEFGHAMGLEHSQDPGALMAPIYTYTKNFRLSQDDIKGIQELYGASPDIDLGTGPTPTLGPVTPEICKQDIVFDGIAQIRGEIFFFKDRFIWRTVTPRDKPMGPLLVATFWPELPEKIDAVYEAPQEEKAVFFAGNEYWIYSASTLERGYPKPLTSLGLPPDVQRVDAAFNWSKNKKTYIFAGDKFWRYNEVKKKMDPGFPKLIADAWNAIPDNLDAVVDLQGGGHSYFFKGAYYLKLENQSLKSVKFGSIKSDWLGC
Neutrophil collagenase, sequence (P22894 whole entry): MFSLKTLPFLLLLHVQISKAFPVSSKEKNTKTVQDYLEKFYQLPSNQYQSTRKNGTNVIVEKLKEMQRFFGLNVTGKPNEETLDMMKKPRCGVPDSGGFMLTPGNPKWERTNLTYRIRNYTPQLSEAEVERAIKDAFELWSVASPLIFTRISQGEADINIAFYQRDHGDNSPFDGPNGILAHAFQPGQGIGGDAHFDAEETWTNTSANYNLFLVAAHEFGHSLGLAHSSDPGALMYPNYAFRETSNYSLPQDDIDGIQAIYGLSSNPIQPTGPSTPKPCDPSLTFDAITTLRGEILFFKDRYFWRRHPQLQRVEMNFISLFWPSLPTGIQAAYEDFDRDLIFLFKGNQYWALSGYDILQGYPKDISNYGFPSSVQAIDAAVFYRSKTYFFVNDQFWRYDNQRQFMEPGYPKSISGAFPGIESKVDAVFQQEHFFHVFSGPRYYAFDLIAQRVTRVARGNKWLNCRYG

O=C(NO)C1(S(=O)(=O)c2ccc(Oc3ccc(Cl)cc3)cc2)CCN(Cc2ccccc2)CC1
Tmax [1]: 3.5 h | Tmax [2]: 5.7 h | Tmax [3]: 1.5 h | bioavailability [4]: 37% | bioavailability [5]: 11% | half-life [6]: 17.6 h | half-life [7]: 13.5 h | half-life [8]: 20.7 h | half-life [9]: 7.14 h | half-life [10]: 11.8 h | half-life [11]: 10.7 h | half-life [12]: 4.4 h | inhibition in vivo at 25 mg/kg [13]: 53% | IC50 (Matrilysin): 925 nM | inhibition in vivo at 5 mg/kg [14]: 53% | inhibition in vivo at 5 mg/kg [15]: 24% | IC50 (Neutrophil collagenase): 1 nM | IC50 [16]: 1 nM | IC50 (Stromelysin-1): 55 nM | IC50 [17]: 7 nM | IC50 [18]: 1 nM | half-life [19]: 20 h | clearance [20]: 0.1 mL/min/kg | Tmax [21]: 10 h | bioavailability [22]: 55% | IC50 (Collagenase 3): 1 nM
